Our source for the inhibition in vivo, IC50 and ED50 values is ChEMBL document CHEMBL1124662, “Antiinflammatory activity of a series of substituted 2,3-dihydro-6-hydroxypyrimido[2,1-f]purine-4,8(1H,9H)-diones” (J Med Chem, 1989).

Assay [1] deals with Rattus norvegicus. As to the kind of experiment: Anti-inflammatory activity against reverse passive […] reaction-synovitis in rat at 50 mg/kg oral dose. The class given is functional. The essentials: (§1)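 Lewis rats dosed orally with drug or placebo 1 h before iv bovine serum albumin in saline, then 0.54 mg rabbit anti-BSA antibody intraarticular in one knee, saline in the other, under light anesthesia. Second oral dose at 3 h; the dose used is the total given before and after induction.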

Assay [2] can be described thus: Inhibition of guinea pig Phosphodiesterase. Further details: species or system Cavia porcellus.
Assay [3] concerns Rattus norvegicus. The experiment in a line: Prophylactic anti-inflammatory activity in adjuvant arthritic rat at 9 mg/kg in noninjected 2 degree paw. The class given is functional. The essentials:
(§2)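 Heat-killed Mycobacterium tuberculosis ground and homogenized in paraffin oil (6 mg/mL); 0.1 mL injected into left hind paw. Drug dosed 1 h before challenge, then daily for 21 consecutive days; controls received methylcellulose. Both hind paw volumes measured by plethysmograph immediately and on day 21; % inhibition of Δ paw volume.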

Assay [4] has as its system Rattus norvegicus. The experiment in a line: Anti-inflammatory activity against reverse passive […] reaction-synovitis in rat at 100 mg/kg oral dose. It is filed as functional. The essentials: as §1
The next assay has as its target T1, Cyclooxygenase (Rattus norvegicus, UniProt P35355+Q63921).
T1 sequence (P35355 whole entry): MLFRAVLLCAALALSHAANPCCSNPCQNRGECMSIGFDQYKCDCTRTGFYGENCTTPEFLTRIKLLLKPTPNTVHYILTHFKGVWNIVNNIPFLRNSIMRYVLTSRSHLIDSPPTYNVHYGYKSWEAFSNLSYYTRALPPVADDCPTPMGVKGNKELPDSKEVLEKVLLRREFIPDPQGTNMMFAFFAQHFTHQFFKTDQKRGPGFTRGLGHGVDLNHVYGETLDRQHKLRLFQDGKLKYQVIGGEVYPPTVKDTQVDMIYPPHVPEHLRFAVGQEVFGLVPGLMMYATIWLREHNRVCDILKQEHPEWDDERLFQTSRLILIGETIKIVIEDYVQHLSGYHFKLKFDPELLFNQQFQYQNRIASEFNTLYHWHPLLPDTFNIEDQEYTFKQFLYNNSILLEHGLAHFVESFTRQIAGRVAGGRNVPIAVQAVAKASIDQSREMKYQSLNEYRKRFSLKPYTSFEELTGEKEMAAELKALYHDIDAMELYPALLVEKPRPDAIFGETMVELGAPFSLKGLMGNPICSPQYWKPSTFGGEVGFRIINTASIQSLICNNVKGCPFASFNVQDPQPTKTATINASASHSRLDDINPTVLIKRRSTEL
T1 sequence (Q63921 whole entry): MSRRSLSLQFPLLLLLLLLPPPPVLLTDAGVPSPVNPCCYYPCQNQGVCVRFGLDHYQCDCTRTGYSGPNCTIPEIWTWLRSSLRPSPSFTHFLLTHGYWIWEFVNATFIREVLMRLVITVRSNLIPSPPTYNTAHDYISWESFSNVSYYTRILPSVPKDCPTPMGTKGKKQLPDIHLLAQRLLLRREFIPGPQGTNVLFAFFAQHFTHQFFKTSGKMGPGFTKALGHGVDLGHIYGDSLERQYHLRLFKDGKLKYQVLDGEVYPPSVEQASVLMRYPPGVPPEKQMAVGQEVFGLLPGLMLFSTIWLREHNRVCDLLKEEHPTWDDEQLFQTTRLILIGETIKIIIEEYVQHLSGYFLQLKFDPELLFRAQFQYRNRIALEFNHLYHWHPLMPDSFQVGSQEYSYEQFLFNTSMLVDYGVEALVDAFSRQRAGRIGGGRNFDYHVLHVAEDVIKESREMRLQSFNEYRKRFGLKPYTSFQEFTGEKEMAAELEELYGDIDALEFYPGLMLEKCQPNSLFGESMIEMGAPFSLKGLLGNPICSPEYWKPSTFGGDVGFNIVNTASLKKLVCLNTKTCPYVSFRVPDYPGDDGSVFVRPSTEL
The experiment in a line: Inhibitory activity against Prostaglandin G/H synthase in an in vitro rat neutrophil assay. It is filed as protein assay.

Assay [5] has as its system Rattus norvegicus. As to the kind of experiment: Prophylactic anti-inflammatory activity in adjuvant arthritic rat at 3 mg/kg in noninjected 2 degree paw. It is filed as functional. The essentials: as §2
Assay [6] concerns Rattus norvegicus. The experiment in a line: Prophylactic anti-inflammatory activity in adjuvant arthritic rat at 9 mg/kg in noninjected 1 degree paw. It is filed as functional. The essentials: as §2
Assay [7] concerns Rattus norvegicus. As to the kind of experiment: Prophylactic anti-inflammatory activity in adjuvant arthritic rat at 3 mg/kg in noninjected 1 degree paw. The class given is functional. The essentials:
as §2

Assay [8] relates to Rattus norvegicus. As to the kind of experiment: Prophylactic anti-inflammatory activity in adjuvant arthritic rat at 27 mg/kg in noninjected 1 degree paw. It is filed as functional. The essentials:
as §2

Assay [9] concerns Rattus norvegicus. The experiment in a line: Prophylactic oral administration in adjuvant arthritic rat model at 27 mg/kg in noninjected 2 degree paw. It is filed as functional. The essentials: as §2
Assay [10] in a line: Therapeutic oral administration in adjuvant arthritic rat model at 25 mg/kg in noninjected 2 degree paw. The class given is ADME, organism-based. The arrangement: dose 25 mg/kg, route oral. The essentials:
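Adjuvant arthritis (heat-killed M. tuberculosis in paraffin oil, 6 mg/mL, 0.1 mL into left hind paw) left to develop 7 days before first oral dose; treatment continued 35 days. Controls given methylcellulose; hind paw volumes measured by plethysmograph as Δ paw volume; % inhibition.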

The test system of assay [11] is Rattus norvegicus. As to the kind of experiment: Prophylactic anti-inflammatory activity in adjuvant arthritic rat at 27 mg/kg in noninjected 2 degree paw. It is filed as functional. The essentials: as §2

“And” between values parts separate entries of the source, which are not always exact repeats. Identical values can stand only once.

Consider `CN1CN(C)c2nc3n(Cc4ccccc4)c(O)cc(=O)n3c2C1=O`, for which, in the assay on Rattus norvegicus [1], the inhibition in vivo (commonly how much of the control response was suppressed) at 50 mg/kg was found to be 0%.

Regarding `CC(C)=CCc1c(O)n(Cc2ccccc2)c2nc3c(n2c1=O)C(=O)N(C)CN3C`, the IC50 – broadly, the concentration that gives 50% inhibition – is 37 µM and 200 µM in [2]; 6 µM on Cyclooxygenase. The inhibition in vivo at 9 mg/kg in the assay with Rattus norvegicus [3] amounted to 65%; with Rattus norvegicus [6] it was 33%. Also, the inhibition in vivo at 100 mg/kg in the assay on Rattus norvegicus [4] turned out to be 20%. The inhibition in vivo at 3 mg/kg was 47% with Rattus norvegicus [5] and 17% in the assay with Rattus norvegicus [7]. Besides, the inhibition in vivo at 27 mg/kg is 54% with Rattus norvegicus [8] and 92% in the assay with Rattus norvegicus [11]. Further, the figures for the ED50 (with Rattus norvegicus [9]; in assay [10]) were 6.02 mg/kg and 15 mg/kg, respectively.
